In ChEMBL document CHEMBL1143060, “Synthesis and pharmacological investigation of novel 4-benzyl-1-substituted-4H-[1,2,4]triazolo[4,3-a]quinazolin-5-ones as new class of H1-antihistaminic agents” (2007):

Legend:
Format in all cases: functional
[1] = tested on: Cavia porcellus; assay: Antihistaminic activity in Dunkin-Hartley guinea pig assessed as protection against histamine-induced bronchospasm at 10 mg/kg, po
How it was run: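 Male Dunkin Hartley guinea pigs (250–300 g), fasted 12 h, six per group, dosed orally at 10 mg/kg in 1% CMC. They were then challenged in a closed transparent cage with nebulized histamine aerosol (0.2% aqueous histamine acid chloride, 3 ml). Preconvulsion onset time was recorded, and animals stable >6 min counted as protected. Mean preconvulsion time versus control was expressed as percent protection.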

[2] = tested on: Mus musculus; assay: Sedative-hypnotic activity in Swiss Albino mouse assessed as reduction of locomotor activity at 5 mg/kg, po after 1 hrs; set-up: scale not given: the % may be the effect or the level left
How it was run: (§1)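 Locomotor activity was scored at 1, 2 and 3 h after dosing, and percent reduction in locomotor activity was calculated. Significance versus control was tested by Student's t test. Animals were housed at 45–55% relative humidity on a 12 h light/dark cycle, fed standard feed, and acclimatized for one week before use.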

[3] = tested on: Mus musculus; assay: Sedative-hypnotic activity in Swiss Albino mouse assessed as reduction of locomotor activity at 5 mg/kg, po after 2 hrs; set-up: scale not given: the % may be the effect or the level left; how it was run: as §1
[4] = tested on: Mus musculus; assay: Sedative-hypnotic activity in Swiss Albino mouse assessed as reduction of locomotor activity at 5 mg/kg, po after 3 hrs; set-up: scale not given: the % may be the effect or the level left; how it was run: as §1

SMILES	Activity [1]	Activity [2]	Activity [3]	Activity [4]
O=c1c2ccccc2n2cnnc2n1Cc1ccccc1	73.99%	6%	9%	4%
CN(C)CC[C@@H](c1ccccc1)c1ccccn1.O=C(O)/C=C\C(=O)O [PHENIRAMINE MALEATE]	71%	37%	32%	22%
CCCc1nnc2n(Cc3ccccc3)c(=O)c3ccccc3n12	73.87%	9%	15%	11%
O=c1c2ccccc2n2c(CN3CCCCC3)nnc2n1Cc1ccccc1	73.93%	9%	15%	8%
Cc1nnc2n(Cc3ccccc3)c(=O)c3ccccc3n12	76.08%	6%	11%	6%
O=c1c2ccccc2n2c(CCl)nnc2n1Cc1ccccc1	72.96%	5%	7%	4%
CN1CCN(Cc2nnc3n(Cc4ccccc4)c(=O)c4ccccc4n23)CC1	74.83%	8%	17%	7%
O=c1c2ccccc2n2c(CN3CCCC3)nnc2n1Cc1ccccc1	73.69%	8%	12%	8%
CCc1nnc2n(Cc3ccccc3)c(=O)c3ccccc3n12	74.39%	7%	12%	9%
O=c1c2ccccc2n2c(CN3CCNCC3)nnc2n1Cc1ccccc1	74.44%	6%	14%	8%
O=c1c2ccccc2n2c(CN3CCOCC3)nnc2n1Cc1ccccc1	74.1%	7%	13%	6%
